≈ marks a conversion by molar mass, not a printed value. Where a name gives a salt, the structure may show the parent alone. Marks after values point to notes of the source that are not given here.
Assays:
[1] = Water solubility, shake flask method in 0.1 M phosphate buffer pH 6.8; format: physicochemical; details: 37 °C, pH 6.8, aqueous buffer, thermodynamic from solid
In short: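 Excess solid added to 1 mL sodium phosphate buffer, pH 6.8. Two conditions: 90 min sonication at 37 °C, or 30 min sonication at 37 °C, 23 h shaking at 300 rpm, then 30 min sonication. Centrifuged 14000 rpm for 5 min, filtered (0.2 µm) at 37 °C and diluted in DMSO. Quantified by LC at maximum absorbance against standard curves; independent triplicates.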

[2] = tested on: HT‐29 cells; experiment: Intracellular ROS; format: cell-based; details: Homo sapiens; for activity at 1 µM: HT-29, read-out: Intracellular ROS, percentage compared to the untreated control cells (ROS/SRB), HT‐29, 1 μM; for activity at 10 µM: HT-29, read-out: Intracellular ROS, percentage compared to the untreated control cells (ROS/SRB), HT‐29, 10 μM
In short: (§1)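 Cells grown in DMEM+glutamax with 1% NEAA, 1% P/S and 10% FBS at 37 °C, 10% CO2. Seeded at 2×10^4 cells/well for 24 h, then confluent cells were exposed to test compound at 1 or 10 µM in serum-free medium, with NAC as control. Cells were washed, loaded with DCFH-DA for 30 min, then kept 1 h in phenol red-free DMEM. Fluorescence read at ex 485/em 535 nm, normalised to same-well SRB protein (490 nm) and given as % of untreated cells. Mean ± SD, n≥3; two-tailed t-test with unequal variances.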

[3] = tested on: HepG2 cells; experiment: Protein content; format: cell-based; details: Homo sapiens, HepG2, 72 h, read-out: HepG2 IC50 SRB
In short: (§2)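 Seeded 2×10^4 cells per well for 24 h, then treated with or without test compound for three days, in triplicate. Fixed with 50% TCA for 1 h at 4 °C, washed and dried. Stained 30 min at 4 °C with 0.4% sulforhodamine B in 1% acetic acid, rinsed with 1% acetic acid. Dye redissolved in Tris buffer, absorbance read at 490 nm. Doxorubicin control; MTT and SRB data pooled, mean ± SD, n≥6.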

[4] = tested on: HepG2 cells; experiment: Intracellular ROS; format: cell-based; details: Homo sapiens; for activity at 1 µM: HepG2, read-out: Intracellular ROS, percentage compared to the untreated control cells (ROS/SRB), HepG2, 1 μM; for activity at 10 µM: HepG2, read-out: Intracellular ROS, percentage compared to the untreated control cells (ROS/SRB), HepG2, 10 μM
In short: as §1

[5] = tested on: HepG2 cells; experiment: Mitochondria activity; format: cell-based; details: Homo sapiens, HepG2, 72 h, read-out: HepG2 IC50 MTT
In short: (§3)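 Cells kept in DMEM+glutamax with 1% NEAA, 1% P/S and 10% FBS at 37 °C, 10% CO2. Seeded 2×10^4 per well for 24 h, then exposed 72 h to test compound at various concentrations in serum-free medium, in triplicate. MTT (5 mg/mL in PBS) added for 2 h, formazan dissolved in DMSO, read at 570 nm. IC50 from % survival; doxorubicin control; MTT and SRB data pooled, mean ± SD, n≥6.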

[6] = tested on: Caco‐2 cells; experiment: Mitochondria activity; format: cell-based; details: Homo sapiens, Caco-2, 72 h, read-out: Caco‐2 IC50 MTT
In short: as §3

[7] = tested on: EA.hy926 cells; experiment: Intracellular ROS; format: cell-based; details: Homo sapiens; for activity at 1 µM: EA.hy 926, read-out: Intracellular ROS, percentage compared to the untreated control cells (ROS/SRB), EA.hy926, 1 μM; for activity at 10 µM: EA.hy 926, read-out: Intracellular ROS, percentage compared to the untreated control cells (ROS/SRB), EA.hy926, 10 μM
In short: as §1

[8] = tested on: HT‐29 cells; experiment: Protein content; format: cell-based; details: Homo sapiens, HT-29, 72 h, read-out: HT‐29 IC50 SRB
In short: as §2

[9] = tested on: Caco‐2 cells; experiment: Intracellular ROS; format: cell-based, human; details: protein content normalization, mean±SD, n≥3
In short: as §1

[10] = tested on: EA.hy926 cells; experiment: Protein content; format: cell-based; details: Homo sapiens, EA.hy 926, 72 h, read-out: EA.hy926 IC50 SRB
In short: as §2

[11] = tested on: EA.hy926 cells; experiment: Mitochondria activity; format: cell-based; details: Homo sapiens, EA.hy 926, 72 h, read-out: EA.hy926 IC50 MTT
In short: as §3

[12] = tested on: Caco‐2 cells; experiment: Protein content; format: cell-based; details: Homo sapiens, Caco-2, 72 h, read-out: Caco‐2 IC50 SRB
In short: as §2

[13] = Ferric reducing antioxidant power; details: chemical antioxidant capacity, n=3
In short: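 FRAP reagent made from acetate buffer, TPTZ in ethanol and FeCl3·6H2O in dilute HCl, mixed 10:1:1, with TPTZ and iron solutions fresh daily. Sample mixed with reagent 1:9, absorbance read at 593 nm after 4 min. Values expressed as Trolox equivalents by linear regression on a Trolox standard curve; α-tocopherol positive control.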

[14] = tested on: HT‐29 cells; experiment: Mitochondria activity; format: cell-based; details: Homo sapiens, HT-29, 72 h, read-out: HT‐29 IC50 MTT
In short: as §3

SMILES | solubility at 90 min [1] [µM] | solubility at 24 h [1] [µM] | activity at 1 µM [2] [%] | activity at 10 µM [2] [%] | IC50 [3] [µM] | activity at 1 µM [4] [%] | activity at 10 µM [4] [%] | IC50 [5] [µM] | IC50 [6] [µM] | activity at 1 µM [7] [%] | activity at 10 µM [7] [%] | IC50 [8] [µM] | Intracellular ROS, percentage compared to the untreated control cells (ROS/SRB), Caco‐2, 1 μM [9] | Intracellular ROS, percentage compared to the untreated control cells (ROS/SRB), Caco‐2, 10 μM [9] | IC50 [10] [µM] | IC50 [11] [µM] | IC50 [12] [µM] | FRAP [13] [Trolox equiv per μM] | IC50 [14] [µM]
CC(C)CNC(=C\C(=O)/C=C/c1cccnc1)/C=C/c1cccnc1 [5 a, (1E,4Z,6E)‐5‐Isobutylamino‐1,7‐di(pyridin‐3‐yl)hepta‐1,4,6‐trien‐3‐one] | 168 ± 6 (≈ 56.2 µg/mL) | 303 ± 16 (≈ 101 µg/mL) | 103 ± 11.1 | 84.1 ± 2.5 | 20.8 ± 1.5 | 90.7 ± 13.7 | 94 ± 4.6 | 26.2 ± 0.3 | 45.3 ± 10.5 | 88.7 ± 9.3 | 93.4 ± 14.6 | 30.9 ± 10.9 | 109.8±7.4% | 114.7±3.1^[b] % | 35.9 ± 7.2 | 33 ± 9.5 | 31.6 ± 9 | 0.03 | 37.6 ± 1.8
O=C(/C=C(/C=C/c1cccnc1)NC1CCCCC1)/C=C/c1cccnc1 [5 b, (1E,4Z,6E)‐5‐Cyclohexylamino‐1,7‐di(pyridin‐3‐yl)hepta‐1,4,6‐trien‐3‐one] | 11.3 ± 0.6 (≈ 4.06 µg/mL) | 12.2 ± 0.6 (≈ 4.39 µg/mL) | 93.7 ± 13.2 | 90.6 ± 2.8 | > 75 | 92.3 ± 7.8 | 98.8 ± 4.6 | > 75 | 65.6 ± 2.1 | 89.1 ± 4.2 | 114 ± 9.5 | 19.4 ± 0.9 | 101.3±0.9% | 117.7±5.6^[b] % | 53 ± 1.9 | 40.2 ± 1.4 | 60.8 ± 6 | 0.00 | 36.4 ± 7.9
COCCNC(=C\C(=O)/C=C/c1cccnc1)/C=C/c1cccnc1 [5 c, (1E,4Z,6E)‐5‐(2‐Methoxyethylamino)‐1,7‐di(pyridin‐3‐yl)hepta‐1,4,6‐trien‐3‐one] | 895 ± 18 (≈ 300 µg/mL) | 2280 ± 174 (≈ 766 µg/mL) | 100 ± 5.8 | 88.1 ± 3.6 | 66.4 ± 1.3 | 94.8 ± 4 | 88.4 ± 5.3 | 56.7 ± 3.7 | 53.8 ± 0.6 | 83.7 ± 6.7 | 89.5 ± 2.7 | 46 ± 15.8 | 102.4±8.8% | 243.2±17.5^[b] % | 63 ± 8.3 | 60 ± 10.5 | 49.1 ± 0.6 | 0.00 | 55.3 ± 12.5
COCCCNC(=C\C(=O)/C=C/c1cccnc1)/C=C/c1cccnc1 [5 d, (1E,4Z,6E)‐5‐(3‐Methoxypropylamino)‐1,7‐di(pyridin‐3‐yl)hepta‐1,4,6‐trien‐3‐one] | 897.4 ± 1.1 (≈ 314 µg/mL) | 2310 ± 90 (≈ 808 µg/mL) | 102 ± 19.4 | 95.1 ± 14 | > 75 | 92.3 ± 4.6 | 89.4 ± 3.1 | > 75 | 28.5 ± 3.5 | 102 ± 5.8 | 98.3 ± 2 | 51.5 ± 6.1 | 101.5±9.2% | 110.6±5.3^[b] % | 72.7 ± 3.7 | 70.6 ± 2.5 | 36 ± 0.1 | 0.01 | 59.6 ± 7.7
O=C(/C=C(/C=C/c1cccnc1)NCCO)/C=C/c1cccnc1 [5 e, (1E,4Z,6E)‐5‐(2‐Hydroxyethylamino)‐1,7‐di(pyridin‐3‐yl)hepta‐1,4,6‐trien‐3‐one] | 4350 ± 260 (≈ 1400 µg/mL) | 4850 ± 140 (≈ 1560 µg/mL) | 93.9 ± 5.5 | 110 ± 3.7 | > 75 | 88.6 ± 15.2 | 92.1 ± 5.1 | > 75 | > 75 | 102 ± 1.6 | 115 ± 7.6 | > 75 | 111.4±8.9% | 118.6±2.8^[c] % | > 75 | > 75 | > 75 | 0.04 | > 75
COc1cccc2c1C(=O)c1c(O)c3c(c(O)c1C2=O)C[C@@](O)(C(=O)CO)C[C@@H]3O[C@H]1C[C@H](N)[C@H](O)[C@H](C)O1 [Dox, doxorubicin hydrochloride, reference compound] | – | – | – | – | 2.5 ± 1.2 | – | – | 5.5 ± 1.4 | 11.1 ± 1 | – | – | 3.5 ± 0.4 | – | – | 1.4 ± 0.3 | 1.4 ± 0.5 | 12.1 ± 0.8 | – | 4 ± 0.9
CC(=O)N[C@@H](CS)C(=O)O [N‐acetyl‐L‐cysteine, reference compound] | – | – | 90.1 ± 12 | 87.7 ± 3.7 | – | 73.1 ± 2.7 | 70.5 ± 3.1 | – | > 75 | 79.6 ± 11.1 | 79.6 ± 7.4 | – | 55.7±5.8^[c] % | 47.8±2.6^[c] % | – | – | > 75 | – | –
Cc1c(C)c2c(c(C)c1O)CC[C@@](C)(CCC[C@H](C)CCC[C@H](C)CCCC(C)C)O2 [α‐tocopherol, reference compound] | – | – | – | – | – | – | – | – | – | – | – | – | – | – | – | – | – | 0.76 | –
